Laboratory results taken from ChEMBL document CHEMBL4007417, “Target Elucidation by Cocrystal Structures of NADH-Ubiquinone Oxidoreductase of Plasmodium falciparum (PfNDH2) with Small Molecule To Eliminate Drug-Resistant Malaria” (J Med Chem, 2017).
The source made the active and inactive calls. The rule behind the calls is not given here.

Legend:
[1] = tested on: Plasmodium yoelii; assay: Antimalarial activity against Plasmodium yoelii YM infected in BALB/c mouse assessed as time duration for parasite cure at 30 mg/kg, sc administered BID for 4 days starting at 96 hrs post infection, 8 hrs apart by Giemsa-staining based microscopic analysis; assay type: functional
How it was run: (§1)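 P. yoelii-infected mice, n=3 per group. Subcutaneous injection twice daily, 8 h apart, for 4 days starting at 96 h post infection. Growth inhibition read from blood smears at 24 h post treatment. Cure time taken as the minimum period to cure all mice in the group. DMSO controls included.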

[2] = tested on: Plasmodium yoelii; assay: Antimalarial activity against Plasmodium yoelii YM infected in BALB/c mouse assessed as time duration for parasite cure at 5 mg/kg, sc administered QD for 4 days starting at 2 hrs post infection by Giemsa-staining based microscopic analysis; assay type: functional
How it was run: (§2)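 P. yoelii-infected mice, n=3 per group. Subcutaneous injection once daily for 4 days starting at 2 h post infection. Growth inhibition determined at 24 h post treatment by blood-smear microscopy. Cure time taken as the minimum period to cure all mice in the group.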

[3] = tested on: Plasmodium yoelii; assay: Antimalarial activity against Plasmodium yoelii YM infected in BALB/c mouse assessed as time duration for parasite cure at 10 mg/kg, sc administered QD for 4 days starting at 96 hrs post infection by Giemsa-staining based microscopic analysis; assay type: functional
How it was run: (§3)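 P. yoelii-infected mice, n=3 per group. Subcutaneous injection once daily for 4 days starting at 96 h post infection. Parasitemia followed on blood-smear microscopy, with inhibition measured at 24 h post treatment. Cure time taken as the minimum period to cure all mice; survival recorded at 40 days. DMSO controls included.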

[4] = tested on: Plasmodium yoelii; assay: Antimalarial activity against Plasmodium yoelii YM infected in BALB/c mouse assessed as parasite growth inhibition at 10 mg/kg, sc administered BID for 4 days starting at 96 hrs post infection, 8 hrs apart by Giemsa-staining based microscopic analysis; assay type: functional; conditions: read-out: GI; how it was run: as §1
[5] = tested on: Plasmodium yoelii; assay: Antimalarial activity against Plasmodium yoelii YM infected in BALB/c mouse assessed as parasite growth inhibition at 90 mg/kg, sc administered BID for 4 days starting at 96 hrs post infection, 8 hrs apart by Giemsa-staining based microscopic analysis; assay type: functional; conditions: read-out: GI; how it was run: as §1
[6] = tested on: Plasmodium yoelii; assay: Antimalarial activity against Plasmodium yoelii YM infected in BALB/c mouse assessed as mouse survival at 10 mg/kg, sc administered QD for 4 days starting at 96 hrs post infection by Giemsa-staining based microscopic analysis; assay type: functional
How it was run: (§4)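 Mice inoculated with 1×106 P. yoelii parasites. Subcutaneous dosing for 4 days starting 96 h post infection, given once daily or twice daily 8 h apart. Parasitemia followed on Giemsa-stained blood smears. Survival recorded at 40 days post infection; groups of n=3. DMSO-only mice served as untreated controls.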

[7] = tested on: Plasmodium yoelii; assay: Antimalarial activity against Plasmodium yoelii YM infected in BALB/c mouse assessed as mouse survival at 5 mg/kg, sc administered QD for 4 days starting at 2 hrs post infection by Giemsa-staining based microscopic analysis; assay type: functional
How it was run: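 Mice inoculated with 1×106 P. yoelii parasites, then dosed subcutaneously once daily for 4 days starting 2 h post infection. Parasitemia followed by microscopy of blood smears. Survival scored at 40 days post infection in groups of n=3 mice. DMSO-only controls.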

[8] = tested on: Plasmodium yoelii; assay: Antimalarial activity against Plasmodium yoelii YM infected in BALB/c mouse assessed as parasite growth inhibition at 10 mg/kg, sc administered QD for 4 days starting at 96 hrs post infection by Giemsa-staining based microscopic analysis; assay type: functional; conditions: read-out: GI; how it was run: as §3
[9] = tested on: Plasmodium yoelii; assay: Antimalarial activity against Plasmodium yoelii YM infected in BALB/c mouse assessed as mouse survival at 90 mg/kg, sc administered BID for 4 days starting at 96 hrs post infection, 8 hrs apart by Giemsa-staining based microscopic analysis; assay type: functional; how it was run: as §4
[10] = tested on: Plasmodium yoelii; assay: Antimalarial activity against Plasmodium yoelii YM infected in BALB/c mouse assessed as parasite growth inhibition at 5 mg/kg, sc administered QD for 4 days starting at 2 hrs post infection by Giemsa-staining based microscopic analysis; assay type: functional; conditions: read-out: GI; how it was run: as §2
[11] = tested on: Plasmodium yoelii; assay: Antimalarial activity against Plasmodium yoelii YM infected in BALB/c mouse assessed as time duration for parasite cure at 10 mg/kg, sc administered BID for 4 days starting at 96 hrs post infection, 8 hrs apart by Giemsa-staining based microscopic analysis; assay type: functional; how it was run: as §1
[12] = tested on: Plasmodium yoelii; assay: Antimalarial activity against Plasmodium yoelii YM infected in BALB/c mouse assessed as mouse survival at 30 mg/kg, sc administered BID for 4 days starting at 96 hrs post infection, 8 hrs apart by Giemsa-staining based microscopic analysis; assay type: functional; how it was run: as §4
[13] = tested on: Plasmodium yoelii; assay: Antimalarial activity against Plasmodium yoelii YM infected in BALB/c mouse assessed as parasite cure level at 10 to 90 mg/kg, ip administered on days 1 post infection by Giemsa-stained microscopic analysis; assay type: functional, organism-based
How it was run: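 Mice (groups of three) inoculated with 1×10^6 P. yoelii parasites. Single intraperitoneal dose of 10, 30 or 90 mg/kg given 24 h after inoculation. DMSO-only untreated group included. Outcome followed by blood-smear microscopy for cure, with survival scored at 40 days post infection.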

[14] = tested on: Plasmodium yoelii; assay: Antimalarial activity against Plasmodium yoelii YM infected in BALB/c mouse assessed as mouse survival at 10 mg/kg, sc administered BID for 4 days starting at 96 hrs post infection, 8 hrs apart by Giemsa-staining based microscopic analysis; assay type: functional; how it was run: as §4
[15] = tested on: Plasmodium yoelii; assay: Antimalarial activity against Plasmodium yoelii YM infected in BALB/c mouse assessed as time duration for parasite cure at 90 mg/kg, sc administered BID for 4 days starting at 96 hrs post infection, 8 hrs apart by Giemsa-staining based microscopic analysis; assay type: functional; how it was run: as §1
[16] = tested on: Plasmodium yoelii; assay: Antimalarial activity against Plasmodium yoelii YM infected in BALB/c mouse assessed as parasite growth inhibition at 30 mg/kg, sc administered BID for 4 days starting at 96 hrs post infection, 8 hrs apart by Giemsa-staining based microscopic analysis; assay type: functional; conditions: read-out: GI; how it was run: as §1
[17] = tested on: Plasmodium falciparum; assay: Antimalarial activity against […] asexual blood stage Plasmodium falciparum 3D7 after 72 hrs by SYBR green-based fluorometric analysis; assay type: functional; conditions: 3D7, 72 h
How it was run: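 Mid-ring-stage cultures (~6-10 h post-invasion) at 1% parasitemia and 2% hematocrit, in triplicate. Twofold serial dilutions from a top concentration of 100 nM. Incubated 72 h at 37 °C under 5% CO2/5% O2/90% N2. Lysis buffer containing 5×SYBR Green I added, 20 min in the dark, fluorescence read at ex 485/em 538 nm. EC50 derived.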

Row | Structure (SMILES) | Time [1] [days] | Time [2] [days] | Time [3] [days] | inhibition in vivo at 10 mg/kg [4] [%] | inhibition in vivo at 90 mg/kg [5] [%] | survival at 10 mg/kg [6] [%] | survival at 5 mg/kg [7] [%] | inhibition in vivo at 10 mg/kg [8] [%] | survival at 90 mg/kg [9] [%] | inhibition in vivo at 5 mg/kg [10] [%] | Time [11] [days] | survival at 30 mg/kg [12] [%] | Activity [13] | survival at 10 mg/kg [14] [%] | Time [15] [days] | inhibition in vivo at 30 mg/kg [16] [%] | EC50 [17] [nM]
1 | CCc1nc(N)nc(N)c1-c1ccc(Cl)cc1 [PYRIMETHAMINE] | 4 | 30 | 17 | 100 | 100 | 100 | 100 | 98.4 | 100 | 100 | 4 | 100 | Active | 100 | 4 | 100 | –
2 | C[C@H]1[C@@H](O)O[C@@H]2O[C@@]3(C)CC[C@H]4[C@H](C)CC[C@@H]1[C@@]24OO3 [ARTENIMOL] | 4 | – | – | 100 | 100 | – | – | – | 100 | – | 15 | 100 | Active | 100 | 4 | 100 | 4.32
